Reference: paper PMC5949723 (Journal of Medicinal Chemistry, 2018)

Key:
full length TbrPDEB1 [1] = target: T1, full length TbrPDEB1 (Trypanosoma brucei, UniProt Q8WQX9); experiment: Phosphodiesterase activity assay; type: biochemical; conditions: for Selectivity, hPDE4B1 (Ki)/TbrPDEB1 (Ki): ratio of Ki values
T1 sequence (Q8WQX9 1-930): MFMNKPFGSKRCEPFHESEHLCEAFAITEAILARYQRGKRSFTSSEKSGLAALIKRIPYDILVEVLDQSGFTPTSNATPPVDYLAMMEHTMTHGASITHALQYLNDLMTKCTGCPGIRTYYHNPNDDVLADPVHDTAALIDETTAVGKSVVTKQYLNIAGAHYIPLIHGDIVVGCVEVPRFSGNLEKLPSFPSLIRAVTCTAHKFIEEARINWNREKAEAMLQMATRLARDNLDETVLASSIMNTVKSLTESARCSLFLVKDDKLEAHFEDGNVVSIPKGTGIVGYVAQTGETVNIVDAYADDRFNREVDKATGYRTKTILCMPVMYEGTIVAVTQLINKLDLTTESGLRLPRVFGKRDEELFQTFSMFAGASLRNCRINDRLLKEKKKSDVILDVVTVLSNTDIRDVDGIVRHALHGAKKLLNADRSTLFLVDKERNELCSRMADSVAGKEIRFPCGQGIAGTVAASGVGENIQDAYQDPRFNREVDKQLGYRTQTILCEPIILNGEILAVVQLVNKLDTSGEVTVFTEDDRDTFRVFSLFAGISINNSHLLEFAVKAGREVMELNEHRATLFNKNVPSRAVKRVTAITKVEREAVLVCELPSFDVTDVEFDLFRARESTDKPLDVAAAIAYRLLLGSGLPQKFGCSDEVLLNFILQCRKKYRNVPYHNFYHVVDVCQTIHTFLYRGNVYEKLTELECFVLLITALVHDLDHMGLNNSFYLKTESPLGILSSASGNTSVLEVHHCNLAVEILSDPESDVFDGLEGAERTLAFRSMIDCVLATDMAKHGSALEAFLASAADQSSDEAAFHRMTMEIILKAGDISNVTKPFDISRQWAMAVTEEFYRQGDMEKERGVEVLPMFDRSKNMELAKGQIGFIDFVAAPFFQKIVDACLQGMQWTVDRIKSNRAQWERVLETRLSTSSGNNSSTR

[2] = target: T2, full length recombinant hPDE4B1 (Homo sapiens, UniProt Q07343); experiment: Phosphodiesterase activity assay; type: biochemical
[3] = test system: intracellular cAMP levels in T. brucei; experiment: Intracellular cAMP measurements in bloodstream form trypanosomes; type: cell-based, T. brucei Lister 427; conditions: 5 h
In short: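 Log-phase bloodstream forms, HMI-9 with 10% heat-inactivated FBS, 37 °C, 5% CO2, set at 2 × 10^6 cells/mL. Dosed 5 h with test compound at 0.1, 0.33, 1, 3.3 or 10 μM (final), 0.3 μM PDE inhibitor positive control, 0.025 μM pentamidine, or no drug. 5 × 10^6 cells pelleted and lysed in 0.1 M HCl on ice 20 min; cAMP assayed in extracts in duplicate. Mean of four determinations ± SEM, Student's t-test, P < 0.05.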

[4] = test system: T. brucei bloodstream forms; experiment: Microscopy and DAPI staining; type: cell-based; conditions: 10 μM
In short: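 Lister 427 bloodstream forms in HMI-9 with 10% heat-inactivated FBS, 37 °C, 5% CO2, seeded at 2 × 10^5 cells/mL with 10 μM test compound. Sampled at 0, 6, 12 and 24 h, pelleted at 4 °C, washed in PBS pH 7.4 and spread on slides. DAPI-stained; brightfield and fluorescence imaging scored nuclear and kinetoplast division, cytokinesis and morphology.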

[5] = target: T2, full length recombinant hPDE4B1; conditions: read-out: hPDE4B1 IC50; cited from earlier work
hPDE4 subtypes = conditions: read-out: hPDE4 subtypes IC50; cited from earlier work
full length TbrPDEB1 [6] = target: T1, full length TbrPDEB1; conditions: established hPDE4 inhibitors; cited from earlier work
[7] = test system: T. brucei cellular PDE activity; conditions: cited from earlier work
T. brucei = conditions: cited from earlier work

T2 sequence (Q07343 whole entry): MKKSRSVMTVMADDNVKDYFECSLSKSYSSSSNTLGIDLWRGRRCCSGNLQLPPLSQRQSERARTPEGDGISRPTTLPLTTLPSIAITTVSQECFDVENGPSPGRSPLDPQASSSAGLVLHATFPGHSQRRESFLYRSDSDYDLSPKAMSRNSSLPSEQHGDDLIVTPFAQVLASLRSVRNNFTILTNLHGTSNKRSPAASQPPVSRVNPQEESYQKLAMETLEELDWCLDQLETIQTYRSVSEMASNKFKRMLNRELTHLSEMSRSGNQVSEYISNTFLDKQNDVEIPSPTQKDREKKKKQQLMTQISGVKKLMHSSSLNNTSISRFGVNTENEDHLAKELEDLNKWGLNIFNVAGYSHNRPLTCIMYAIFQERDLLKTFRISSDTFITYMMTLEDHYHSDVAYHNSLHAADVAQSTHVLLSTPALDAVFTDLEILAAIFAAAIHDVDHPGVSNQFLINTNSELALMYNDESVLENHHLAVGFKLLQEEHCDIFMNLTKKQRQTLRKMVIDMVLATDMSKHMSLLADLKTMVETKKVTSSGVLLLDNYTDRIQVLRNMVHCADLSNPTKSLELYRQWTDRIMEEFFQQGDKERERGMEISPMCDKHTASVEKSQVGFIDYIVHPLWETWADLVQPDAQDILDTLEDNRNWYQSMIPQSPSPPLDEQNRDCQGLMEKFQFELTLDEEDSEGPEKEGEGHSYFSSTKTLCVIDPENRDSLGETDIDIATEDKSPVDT

## COc1ccc(C2=NN(C3CCCCCC3)C(=O)C3CC=CCC23)cc1-c1ccc(C(=O)N2CC[C@@H](O)C2)cc1 (mixture of isomers) [compound 21, cis-2-Cycloheptyl-4-(4′-((R)-3-hydroxy-pyrrolidine-1-carbonyl)-6-methoxy-[1,1′-biphenyl]-3-yl)-4a,5,8,8a-tetrahydrophthalazin-1(2H)-one]
Full length TbrPDEB1 [1]
  Selectivity, hPDE4B1 (Ki)/TbrPDEB1 (Ki): 9

## COc1ccc(C2=NN(C(C)C)C(=O)C3CC=CCC23)cc1-c1ccc(C(=O)N2CC[C@@H](O)C2)cc1 (mixture of isomers) [compound 22, cis-4-(4′-((R)-3-Hydroxypyrrolidine-1-carbonyl)-6-methoxy-[1,1′-biphenyl]-3-yl)-2-isopropyl-4a,5,8,8a-tetrahydrophthalazin-1(2H)-one]
Full length TbrPDEB1 [1]
  Ki: 200 nM
  Selectivity, hPDE4B1 (Ki)/TbrPDEB1 (Ki): 15
[2]
  Ki: 3160 nM

## COc1ccc(C2=NN(C3CCCCCC3)C(=O)C3CC=CCC23)cc1-c1ccc(C(=O)N2CCC[C@@H]2C(N)=O)cc1 (mixture of isomers) [compound 23, (R)-1-(5′-(cis-3-Cycloheptyl-4-oxo-3,4,4a,5,8,8a-hexahydrophthalazin-1-yl)-2′-methoxy-[1,1′-biphenyl]-4-carbonyl)pyrrolidine-2-carboxamide]
Full length TbrPDEB1 [1]
  selectivity for TbrPDEB1 over hPDE4B1: more than 10 fold

## COc1ccc(C2=NN(C(C)C)C(=O)C3CC=CCC23)cc1-c1ccc(C(=O)N2CCC[C@@H]2C(N)=O)cc1 (mixture of isomers) [compound 24, (R)-1-(5′-(cis-3-Isopropyl-4-oxo-3,4,4a,5,8,8a-hexahydrophthalazin-1-yl)-2′-methoxy-[1,1′-biphenyl]-4-carbonyl)pyrrolidine-2-carboxamide]
Full length TbrPDEB1 [1]
  selectivity for TbrPDEB1 over hPDE4B1: more than 10 fold
  Selectivity, hPDE4B1 (Ki)/TbrPDEB1 (Ki): 18
[2]
  Ki: 10000 nM

## COc1ccc(C2=NN(C3CCCCCC3)C(=O)[C@@H]3CC=CC[C@H]23)cc1-c1ccc(C(=O)NCC(N)=O)cc1 (relative stereo) [compound 8, N-(2-Amino-2-oxoethyl)-5′-(cis-3-cycloheptyl-4-oxo-3,4,4a,5,8,8a-hexahydrophthalazin-1-yl)-2′-methoxy-[1,1′-biphenyl]-4-carboxamide]
Full length TbrPDEB1 [1]
  Ki: 100 nM
[2]
  Ki: 1000 nM
[3]; 100 nM, P < 0.05
  effect on intracellular cAMP level: small but significant effect
[3]; 10 μM, P < 0.001
  effect on intracellular cAMP level: strong increase of cAMP level
[4]; 6 h
  cellular phenotype by fluorescence microscopy: defect in cytokinesis
[4]; 12 h
  cellular phenotype by fluorescence microscopy: rounded cells with multiple flagella, some of them detached, and at least 4 nuclei
[4]; 24 h
  cellular phenotype by fluorescence microscopy: only a few live cells could be detected, all of which were severely misshapen

## COc1ccc(C2=NN(C3CCCCCC3)C(=O)[C@@H]3CC=CC[C@H]23)cc1-c1ccc(C(=O)NCC(=O)NCCO)cc1 (relative stereo) [compound 16, 5′-(cis-3-Cycloheptyl-4-oxo-3,4,4a,5,8,8a-hexahydrophthalazin-1-yl)-N-(2-((2-hydroxyethyl)amino)-2-oxoethyl)-2′-methoxy-[1,1′-biphenyl]-4-carboxamide]
Full length TbrPDEB1 [1]
  selectivity for TbrPDEB1 over hPDE4B1: ~8 fold

## COc1ccc(C2=NN(C3CCCCCC3)C(=O)[C@H]3CC=CC[C@@H]23)cc1-c1ccc(C(=O)NCC(N)=O)cc1 [8a, N-(2-Amino-2-oxoethyl)-5′-((4aS,8aR)-3-cycloheptyl-4-oxo-3,4,4a,5,8,8a-hexahydrophthalazin-1-yl)-2′-methoxy-[1,1′-biphenyl]-4-carboxamide]
Full length TbrPDEB1 [1]; 8a versus 8b
  fold less potent against TbrPDEB1 than optical isomer 8b: 100 fold

## COc1ccc(C2=NN(C3CCCCCC3)C(=O)[C@@H]3CC=CC[C@H]23)cc1OCCCCOc1ccc(-c2nnn[nH]2)cc1 [compound 1]
[3]; positive control 0.3 μM, compared with 10 μM of 8
  effect on intracellular cAMP level: equally effective
[5]
  IC50: 0.6 nM
hPDE4 subtypes
  IC50: < 1 nM

## CCOC(=O)c1cnc2c(cnn2CC)c1NN=C(C)C [etazolate]
Full length TbrPDEB1 [6]
  inhibition of the enzyme TbrPDEB1: do not inhibit
[7]
  inhibition of T. brucei cellular PDE activity: do not inhibit
T. brucei
  killing of the parasite: do not kill the parasite

## N=C(N)c1ccc(OCCCCCOc2ccc(C(=N)N)cc2)cc1 [pentamidine, reference compound]
[3]; negative control, 0.025 μM, versus untreated parasites
  effect on intracellular cAMP level: not statistically different from untreated parasites

## COc1ccc(C2CNC(=O)C2)cc1OC1CCCC1 (stereo not drawn) [rolipram]
Full length TbrPDEB1 [6]
  inhibition of the enzyme TbrPDEB1: do not inhibit
[7]
  inhibition of T. brucei cellular PDE activity: do not inhibit
T. brucei
  killing of the parasite: do not kill the parasite
